Measured values published in PubChem BioAssay.
Activity calls are given as the source filed them.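 Rule for the calls, unless noted: active = inhibition above 20% together with a positive visual image hit; inconclusive = visual image hit but inhibition not above 20%; inactive = no visual image hit.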

Tests used:
[1] = inhibitors of TNFa-induced NFkB p65 translocation, primary screen, imaging, HUVEC, MLSMR starter and 10KST1 sets (AID 438); details: HUVEC TNFa-induced p65 nuclear translocation; cell count: measured here: nuclei count (cytotoxicity indicator), at 2.08 µM; inhibition: at 2 µM, stronger effect = higher value, 0% TNFa-plus-vehicle, 100% no-TNFa wells;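 note: compound added about 3h40 before a 20 min TNFalpha stimulation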;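 for inhibition: signal is the nuclear over cytoplasmic p65 intensity ratio per well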
[2] = inhibitors of E-selectin induction by TNFa, primary screen, imaging, HUVEC, immunofluorescence, MLSMR starter and 10KST1 sets (AID 487;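 active = visually confirmed hit in the image check and inhibition above 20%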;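 for inhibition: signal is fraction of cell area covered by stained E-selectin grains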;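 for nuclei count: 100% = median nuclei count of all wells on the same plate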); details: HUVEC TNFalpha-induced E-selectin immunofluorescence imaging, at 2 µM; inhibition: stronger effect = higher value; nuclei count: measured here: cell number, toxicity
[3] = DUSP6 inhibitors restoring Erk phosphorylation by chemical complementation, primary imaging in DUSP6-transfected HeLa (AID 609;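 active = compounds giving at least 50% inhibition in the cell-based MKP-3 phosphatase rescue imaging test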;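 for inhibition: phospho-Erk level distribution per well compared with pooled transfected vehicle control wells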); details: HeLa MKP-3 transfected, phospho-Erk imaging KS statistic, at 10 µM, cells stimulated with TPA for 15 min
[4] = molecular target: Dual specificity protein phosphatase 6 (Homo sapiens) (UniProt Q16828); experiment: as above; details: HeLa MKP-3 transfected, phospho-Erk imaging KS statistic; at 10 µM; stronger effect = higher value; cells stimulated with TPA for 15 min
[5] = molecular target: Voltage-gated potassium channel subunit beta-2 (Rattus norvegicus) (UniProt P62483); experiment: KvBeta enzyme negative modulators, primary screen, biochemical, NADPH fluorescence (AID 622;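 active = fluorescence slope higher than the sample average by over 3 SD, cut at about -0.22 in these data, passing the limit was not always enough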;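 note: slope of raw intensity against log time taken from 70 to 1610 s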); details: recombinant KvBeta, 4-cyanobenzaldehyde reduction, at 10 µM, stronger effect = higher value
[6] = molecular target: Voltage-gated potassium channel subunit beta-2 (Rattus norvegicus) (UniProt P62483); experiment: KvBeta positive modulators, primary screen, biochemical, NADPH fluorescence (AID 623;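 active = NADPH fluorescence slope more negative than the mean of all samples by about 3 SD, 99.7% confidence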;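 note: fluorescence intensity change per second fitted from 20 to 320 s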); details: Recombinant KvBeta, NADPH fluorescence decrease slope, 10 min; at 10 µM; stronger effect = lower value
[7] = molecular target: Muscarinic acetylcholine receptor M4 (Homo sapiens) (UniProt P08173); experiment: compounds altering M4/GIRK thallium flux, either direction, primary screen, M4 allosteric agonist project, cell-based, HEK293 M4/GIRK, BTC-AM (AID 625;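 active = fluorescence slope after compound addition differing from the mean of all tested samples at 99.7% confidence, mostly higher but some lower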;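 note: thallium influx through GIRK channels coupled to M4 in HEK293 cells with BTC-AM dye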); details: at 10 µM, actives lie on both sides
In short: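 Assay system: HEK293 cells with M4 receptor and GIRK channels / Controls: carbachol and DMSO controls / Schedule: 1 h dye loading, 2 min kinetic read / Technique: kinetic fluorescence with BTC-AM dye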

[8] = inhibitors of larval lipid processing in zebrafish, primary screen, whole organism, PED6 fluorescence, gall bladder and intestine (AID 686;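 active = a full or partial loss of lipid-probe fluorescence in the fish gall bladder, intestine or both, judged by eye; inactive = no fluorescence loss, or compound toxic to the fish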;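 note: larvae 5 to 7 days old with five fish per well; signal comes from phospholipase A2 cleavage of quenched PED6 carried via bile; overnight exposure to compound and PED6 before scoring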); details: Zebrafish larvae PED6 lipid processing, fluorescence scoring; screened at 20 µM (by protocol)
In short: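 Doses: 20 µM single dose. Test system: live zebrafish larvae aged 5-7 days, whole organism. Quantity: five larvae per well. Measured by: By-eye fluorescence microscopy. Reagent: ingested quenched lipid PED6 at 100 nM. Read-out: visual per-well fluorescence inhibition score. Times: overnight exposure of larvae to compound plus PED6.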

[9] = inhibitors of Chlamydomonas gravitaxis, primary screen, whole organism, Chlamydomonas reinhardtii, WT vs cilia-less mutant, absorbance, 96-well (AID 463189;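 active = inhibition at or above 50% relative to wild type and mutant plate controls; inactive = inhibition below 50%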;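 note: 0% = wild type cc124 cells in DMSO and 100% = ciliumless bld1 mutant cells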); details: OD600 absorbance, 2 days, at 10 µM, stronger effect = higher value
[10] = measured here: cell density z-score
[11] = measured here: nuclear c-Myc green intensity z-score
[12] = measured here: nuclear pErk red intensity z-score, stronger effect = higher value

Sequence of Dual specificity protein phosphatase 6 (Homo sapiens) (Q16828 whole entry, looked up): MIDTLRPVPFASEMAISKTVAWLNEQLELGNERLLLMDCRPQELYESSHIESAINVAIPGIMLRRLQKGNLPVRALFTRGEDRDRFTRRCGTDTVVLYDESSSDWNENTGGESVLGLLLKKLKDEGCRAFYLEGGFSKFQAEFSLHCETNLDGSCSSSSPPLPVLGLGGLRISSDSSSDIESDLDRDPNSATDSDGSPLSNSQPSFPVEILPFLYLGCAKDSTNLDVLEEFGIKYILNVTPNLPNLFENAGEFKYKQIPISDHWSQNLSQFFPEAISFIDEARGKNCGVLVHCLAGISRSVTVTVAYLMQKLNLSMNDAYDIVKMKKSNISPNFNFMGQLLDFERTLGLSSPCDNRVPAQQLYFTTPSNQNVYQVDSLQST
Sequence of Voltage-gated potassium channel subunit beta-2 (Rattus norvegicus) (P62483 whole entry, looked up): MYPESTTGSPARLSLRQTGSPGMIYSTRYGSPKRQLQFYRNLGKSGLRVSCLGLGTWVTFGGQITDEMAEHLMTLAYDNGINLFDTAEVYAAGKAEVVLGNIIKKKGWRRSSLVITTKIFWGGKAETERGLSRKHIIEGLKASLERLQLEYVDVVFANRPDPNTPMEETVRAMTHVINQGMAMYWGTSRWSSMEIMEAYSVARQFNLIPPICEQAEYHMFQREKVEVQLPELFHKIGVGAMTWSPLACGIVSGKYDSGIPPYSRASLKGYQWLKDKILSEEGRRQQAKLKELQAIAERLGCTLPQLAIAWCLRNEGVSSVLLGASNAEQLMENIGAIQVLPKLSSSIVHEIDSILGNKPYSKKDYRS
Sequence of Muscarinic acetylcholine receptor M4 (Homo sapiens) (P08173 whole entry, looked up): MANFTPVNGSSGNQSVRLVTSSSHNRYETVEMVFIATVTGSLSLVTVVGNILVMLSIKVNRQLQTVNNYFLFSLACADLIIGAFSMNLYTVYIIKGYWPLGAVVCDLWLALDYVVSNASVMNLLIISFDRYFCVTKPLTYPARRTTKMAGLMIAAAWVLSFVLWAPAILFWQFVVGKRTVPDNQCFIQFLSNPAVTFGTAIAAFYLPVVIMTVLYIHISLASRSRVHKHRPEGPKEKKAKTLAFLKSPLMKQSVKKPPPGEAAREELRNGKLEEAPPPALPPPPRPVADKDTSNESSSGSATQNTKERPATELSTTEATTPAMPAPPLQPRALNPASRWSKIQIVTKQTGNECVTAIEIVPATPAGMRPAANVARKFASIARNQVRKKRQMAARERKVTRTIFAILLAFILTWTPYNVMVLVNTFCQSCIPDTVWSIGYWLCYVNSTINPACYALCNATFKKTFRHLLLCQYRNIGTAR

COc1ccc(C2C(C#N)=C(N)Oc3cc(C)n(CCN4CCOCC4)c(=O)c32)cc1OC (stereo not drawn)
cell count [1]: 520
inhibition [1]: -5.9% (inactive)
inhibition [2]: 0.9% (inactive)
nuclei count [2]: 110%
z-score [3, 10]: -1.19
z-score [3, 11]: 0.613
z-score [3, 12]: -1.48
inhibition [4]: -10.1% (inactive)
fluorescence slope [5]: -0.468 (inactive)
NADPH fluorescence slope [6]: -3.9e-05 (inactive)
fluorescence slope [7]: 0.00521 (inactive)
outcome [8]: inactive
inhibition [9]: 1.58% (inactive)

O=C1CC(C(=O)O)c2ccccc2N1 (stereo not drawn)
cell count [1]: 589
inhibition [1]: 5.9% (inactive)
inhibition [2]: -180% (inactive)
nuclei count [2]: 135%
z-score [3, 10]: 0.749
z-score [3, 11]: 0.0521
z-score [3, 12]: -0.602
inhibition [4]: 15.4% (inactive)
fluorescence slope [5]: -0.465 (inactive)
NADPH fluorescence slope [6]: -0.000133 (inactive)
fluorescence slope [7]: 0.00465 (inactive)
outcome [8]: inactive
inhibition [9]: 6% (inactive)

CCCCOC(=O)c1[nH]c(C)c(C(=O)OC)c1C
cell count [1]: 604
inhibition [1]: -7.5% (inactive)
inhibition [2]: 50.3% (inactive)
nuclei count [2]: 98.7%
z-score [3, 10]: 0.82
z-score [3, 11]: -1.07
z-score [3, 12]: -0.474
inhibition [4]: 37% (inactive)
fluorescence slope [5]: -0.481 (inactive)
NADPH fluorescence slope [6]: -1.9e-05 (inactive)
fluorescence slope [7]: 0.00588 (inactive)
outcome [8]: inactive
inhibition [9]: 90.5% (active)

COc1ccc(Nc2cc(C)nc(-n3nc(C)cc3C)n2)cc1
cell count [1]: 454
inhibition [1]: 12% (inactive)
inhibition [2]: -182% (inactive)
nuclei count [2]: 127%
z-score [3, 10]: -0.499
z-score [3, 11]: -0.357
z-score [3, 12]: -1.13
inhibition [4]: -3.95% (inactive)
fluorescence slope [5]: -0.427 (inactive)
NADPH fluorescence slope [6]: -2.8e-05 (inactive)
fluorescence slope [7]: 0.00507 (inactive)
outcome [8]: inactive
inhibition [9]: 45% (inactive)

COc1ccc(/C(O)=C2/C(=O)C(=O)N(CCCN(C)C)C2c2ccc(C)o2)cc1Cl (stereo not drawn)
cell count [1]: 709
inhibition [1]: -8.3% (inactive)
inhibition [2]: -108% (inactive)
nuclei count [2]: 146%
z-score [3, 10]: -0.0808
z-score [3, 11]: -0.238
z-score [3, 12]: -0.0387
inhibition [4]: -6.48% (inactive)
fluorescence slope [5]: -0.48 (inactive)
NADPH fluorescence slope [6]: -4.6e-05 (inactive)
fluorescence slope [7]: 0.0051 (inactive)
outcome [8]: inactive
inhibition [9]: 18.3% (inactive)

CCCC(CCC(=O)Nc1ccc(C(=O)OC)cc1)C(=O)O (stereo not drawn)
cell count [1]: 402
inhibition [1]: -5.3% (inactive)
inhibition [2]: -85.5% (inactive)
nuclei count [2]: 145%
z-score [3, 10]: 0.89
z-score [3, 11]: -1.82
z-score [3, 12]: 0.0137
inhibition [4]: 26.5% (inactive)
fluorescence slope [5]: -0.445 (inactive)
NADPH fluorescence slope [6]: -8.7e-05 (inactive)
fluorescence slope [7]: 0.00528 (inactive)
outcome [8]: inactive
inhibition [9]: -1.65% (inactive)
